HTR1A agonist: human 5-HT1a receptor agonists, primary screen, cell-based, CHO, Ga15 NFAT-bla reporter. AID 567, 2006. activation, % at 10 µM. 65,000 tested, 0.56% active. CHO 5-HT1a Ga15 NFAT-bla reporter, FRET ratio; 0% basal, 100% maximal reference agonist;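 active = activation above the screen-wide mean activation plus 3 SD, cut at about 19% in these data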;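 note: 0% = DMSO wells and 100% = 5-CT at EC100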
Target sequence (P08908 whole entry, looked up): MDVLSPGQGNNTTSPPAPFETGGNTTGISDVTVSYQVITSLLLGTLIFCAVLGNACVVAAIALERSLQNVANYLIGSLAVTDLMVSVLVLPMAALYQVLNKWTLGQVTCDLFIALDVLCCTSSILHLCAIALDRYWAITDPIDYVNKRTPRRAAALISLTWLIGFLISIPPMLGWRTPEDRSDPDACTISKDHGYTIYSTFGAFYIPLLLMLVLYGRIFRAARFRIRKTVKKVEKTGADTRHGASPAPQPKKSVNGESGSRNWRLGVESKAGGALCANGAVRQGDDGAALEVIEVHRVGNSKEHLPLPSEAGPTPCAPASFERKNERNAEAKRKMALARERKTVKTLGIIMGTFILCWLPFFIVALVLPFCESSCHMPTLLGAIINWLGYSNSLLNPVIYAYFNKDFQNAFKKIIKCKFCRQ
S1P1 ag-PAM: S1P1 agonists and agonism potentiators, primary screen, cell-based, primary and confirmation screens, CRE-bla reporter; Sphingosine 1-phosphate receptor 1 (Homo sapiens), P21453; S1P1 CRE-bla cells, forskolin, beta-lactamase FRET, potentiator mode; S1P1 agonist co-added at EC20, 2 nM; 100% = saturating reference agonist, 0% = basal; activation, % at 9.5 µM; 56,000 tested, 0.57% active; AID 449, 2006;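 active = activation above a cutoff set at the mean activation of all tested compounds plus 3 SD, cut at about 54% in these data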;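 note: forskolin at 4 µM as EC80 and the EC20 agonist is SEW2871; 100% = SEW2871 at its EC100 plus forskolin at EC80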
S1P3 ag: human S1P3 receptor agonists, primary screen, cell-based, primary and confirmation, NFAT-BLA reporter | Sphingosine 1-phosphate receptor 3 (Homo sapiens), Q99500 | S1P3 NFAT-BLA reporter cells, agonism, FRET ratio; relative to 1 µM S1P, basal subtracted | activation, % at 4.5 µM | 60,000 tested, 0.1% active | AID 373, 2006;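 active = activation above the screen-wide mean plus 3 SD, cut at about 4.5% in these data, passing the limit was not always enough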
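Benchmarks: high control 1 µM S1P / System: stable CHO line with human S1P3, Gα16, NFAT-BLA reporter / Dosing: single compound concentration, 4.5 µM final / Timing: 4 h compound at 37 °C, 2 h substrate at RT / Measured by: FRET β-lactamase substrate fluorescence, excitation 405 nm, 460/535 nm emission ratio, background-subtracted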
HTR1E agonist: 5-HT1E receptor agonists, primary screen, cell-based, HTS; CHO 5-HT1E Ga15 NFAT-bla reporter, FRET; 0% DMSO wells, 100% control agonist wells; 5-hydroxytryptamine receptor 1E (Homo sapiens), P28566; 65,000 tested, 0.69% active; AID 574, 2007; activation, % at 6 µM;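 active = activation above a set limit, the screen-wide mean activation plus 3 SD, cut at about 8.5% in these data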;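 note: 100% = positive control agonist at 1 µM giving full maximal response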
5HT1E antag: 5-HT1E receptor antagonists, primary screen, cell-based, HTS | 5-hydroxytryptamine receptor 1E (Homo sapiens), P28566 | 65,000 tested, 0.99% active | inhibition, % at 6 µM | CHO 5-HT1E Ga15 NFAT-bla reporter, FRET, antagonist;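 active = inhibition above a set limit, the mean inhibition across every tested compound plus 3 SD, cut at about 29% in these data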;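 note: signal is the 460 over 535 nm emission ratio of beta-lactamase substrate; 0% = agonist plus DMSO wells and 100% = wells without agonist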
5-HT1A blocker: human 5-HT1a receptor antagonists, primary screen, cell-based, CHO, Ga15 NFAT-bla reporter; 5-hydroxytryptamine receptor 1A (Homo sapiens), P08908; CHO 5-HT1a Ga15 NFAT-bla reporter, antagonist mode; inhibition, % at 10 µM; 62,000 tested, 0.68% active;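 active = inhibition above the mean of all tested compounds plus 3 SD, cut at about 43% in these data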;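 note: receptor stimulated by 5-CT agonist at 100 nM near EC80; beta-lactamase reporter measured by ratiometric fluorescence of a cleavable substrate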
Numbers without * were called inactive; . = no result given. In the library only some 3% were active in any assay of this set; here they are far more common.

SMILES	HTR1A agonist	S1P1 ag-PAM	S1P3 ag	HTR1E agonist	5HT1E antag	5-HT1A blocker
CCOc1cc(C)c(Cl)cc1S(=O)(=O)NCC1CCCO1 (configuration not stated)	0	12	-1	-1	31*	12
Cc1nn(CC(=O)Nc2cccnc2N2CCOCC2)c(=O)c2ccccc12	0	.	.	-1	-3	3
Clc1ccc2nc(NC3=NCN(CCN4CCOCC4)CN3)nc(-c3ccccc3)c2c1	-3	-22	-1	1	-2	-6
FC(F)(F)c1cccnc1N1CCN(c2ncnc3nc[nH]c23)CC1	1	8	-1	1	5	-8
Cc1c(NC(=O)CCN2C(=O)c3ccccc3C2=O)c(=O)n(-c2ccccc2)n1C	2	6	-1	-1	19	7
CC1CCc2nc(NCCO)nc(C(F)(F)F)c2C1 (configuration not stated)	-1	5	-1	0	15	4
CCn1c(COc2ccc3c(c2)OCO3)nnc1SCC(=O)c1ccccc1	-1	14	0	0	6	-4
CC(C)(C)c1cccc(/C=N/O)c1O	2	-20	-2	0	30*	.
Cc1ccc(-c2nnn(CC(=O)N(c3ccc(F)cc3)C(C(=O)NC3CCCC3)c3ccco3)n2)o1 (configuration not stated)	0	-7	0	0	16	16
O=C(CSCc1ccccc1)N1CCN(Cc2ccc3c(c2)OCO3)CC1	1	0	0	1	-8	-9
COc1ccc(NC(=O)CSc2ccccn2)cc1OC	-3	-21	0	0	-5	-10
COc1ccc2nc(SCc3nc(N)nc(Nc4ccccc4)n3)[nH]c2c1	5	-69	1	2	40*	6
COc1ccc2[nH]c3ccccc3c2c1	-3	8	0	0	-14	-1
CCn1c(=O)c(C(=O)Nc2nc3ccccc3[nH]2)c(O)c2ccccc21	-2	55	0	3	64*	57*
O=C(NC1CCCCC1)C(c1ccco1)N(Cc1cccs1)C(=O)Cn1nnc2ccccc21 (configuration not stated)	-3	-20	0	-1	8	46*
COc1ccc(CN2CCC(C(=O)N3CCN(c4ccccc4F)CC3)CC2)cc1OC	0	-22	-2	0	-9	2
O=C(c1cnc2sccn2c1=O)N(Cc1ccccc1)c1ccccn1	27*	7	0	0	-6	-6
COC(=O)C1=COC(C)C2CN3CCc4c([nH]c5ccccc45)C3CC12 (configuration not stated)	20*	-12	0	3	4	18
Cc1ccc(-c2nnc3n2N=C(c2ccccc2Br)CS3)cc1	-1	29	-1	0	32*	14
COc1ccc(Cn2nnnc2C(c2cccs2)N2CCN(c3ccccc3)CC2)cc1 (configuration not stated)	-1	18	-2	0	7	44*
N#Cc1c(-c2ccco2)cc(C2CC2)nc1N	4	-51	-3	-1	24	.
COc1ccc(C(=O)N2CCN(c3cccc(Cl)c3)CC2)c(OC)c1	0	.	-1	1	12	20
COc1cccc(OC)c1OCCCCN1CCCC1	-2	-2	0	1	-1	-10
COC(=O)C(C)Sc1nc2c(c(=O)n1-c1ccccc1)SCC2 (configuration not stated)	36*	.	.	-1	5	-10
CC(C)CC(OC(=O)c1ccco1)C(=O)NC1CCCCC1 (configuration not stated)	-2	-9	1	-2	-7	11
SMILES	HTR1A agonist	S1P1 ag-PAM	S1P3 ag	HTR1E agonist	5HT1E antag	5-HT1A blocker
CCC1CCc2c(sc(NC(=O)c3ccoc3C)c2C(N)=O)C1 (configuration not stated)	3	.	-1	1	5	5
COc1ccc(C2CC(c3c(O)cc(C)oc3=O)=NCCS2)c(OC)c1 (configuration not stated)	-4	43	-2	-1	65*	39
Cc1oc(-c2ccc(Cl)cc2)nc1CN1CCCC(C(=O)NCc2cccnc2)C1 (configuration not stated)	-1	26	-1	12*	12	4
CN1CCN(C(=O)Cn2c(=O)oc3cc(S(=O)(=O)NCc4ccccc4)ccc32)CC1	-1	-8	-1	1	-1	3
Cn1c(C(=O)OCC(=O)NCCc2ccccc2)cc2sccc21	1	9	1	-1	-5	-6
CCOC(=O)N1CCN(c2nnnn2-c2ccccc2)CC1	-1	.	0	1	-2	11
Cc1csc2ncc(C(=O)NCc3ccco3)c(=O)n12	1	-19	-1	-1	0	-6
COc1cccc(N2CCN(C(=O)c3ccc(=O)oc3)CC2C)c1 (configuration not stated)	2	-7	-4	12*	1	.
CC1=CC(C)(C)N(C(=O)c2ccc(F)cc2)c2cc3c(cc21)OCO3	-5	13	0	-1	-4	43*
COc1ccccc1-c1nnc2sc(-c3cc4ccccc4o3)nn12	-2	-8	0	0	36*	19
Cc1cc(C(C)(C)C)cc(C)c1CC1=NCCN1	43*	18	-4	89*	-3	.
CCOc1ccccc1C(=O)NC(C)c1ccc2c(c1)OCO2 (configuration not stated)	-2	5	-1	1	13	4
CCCCN(C)C(=O)CS(=O)(=O)Cc1nc(-c2cccc(OC)c2)oc1C	-1	5	0	-1	8	26
COc1ccc2cc3cc(C(=O)NCCN4CCN(c5ccccc5F)CC4)oc3nc2c1	5	10	-2	17*	3	71*
CCC(C)(C(=O)NC1CCCC1)N(Cc1ccco1)C(=O)c1ccc2c(c1)OCO2 (configuration not stated)	-2	1	-1	0	-20	49*
